Assay results: PubChem BioAssay AID588484 (The Scripps Research Institute Molecular Screening Center, 2011)
Calls of active or inactive are those of the source.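 The calls were made as follows: active = IC50 of 1 µM or lower against any of the four tested PAD enzyme isoforms; inactive = the rest, IC50 above 1 µM everywhere.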

Key:
Assay in all cases: inhibition of PAD isozymes 1-4 – biochemical, colorimetric, BAEE substrate, recombinant PAD1-4, selectivity assay for PAD4 inhibitor project, late-stage follow-up (AID 588484)
[1] = molecular target: Protein-arginine deiminase type-3 (Homo sapiens) (UniProt Q9ULW8); conditions: recombinant PAD1-4, BAEE citrullination, colorimetric absorbance; PAD3
Chain of Protein-arginine deiminase type-3 (Homo sapiens) (Q9ULW8 whole entry, looked up): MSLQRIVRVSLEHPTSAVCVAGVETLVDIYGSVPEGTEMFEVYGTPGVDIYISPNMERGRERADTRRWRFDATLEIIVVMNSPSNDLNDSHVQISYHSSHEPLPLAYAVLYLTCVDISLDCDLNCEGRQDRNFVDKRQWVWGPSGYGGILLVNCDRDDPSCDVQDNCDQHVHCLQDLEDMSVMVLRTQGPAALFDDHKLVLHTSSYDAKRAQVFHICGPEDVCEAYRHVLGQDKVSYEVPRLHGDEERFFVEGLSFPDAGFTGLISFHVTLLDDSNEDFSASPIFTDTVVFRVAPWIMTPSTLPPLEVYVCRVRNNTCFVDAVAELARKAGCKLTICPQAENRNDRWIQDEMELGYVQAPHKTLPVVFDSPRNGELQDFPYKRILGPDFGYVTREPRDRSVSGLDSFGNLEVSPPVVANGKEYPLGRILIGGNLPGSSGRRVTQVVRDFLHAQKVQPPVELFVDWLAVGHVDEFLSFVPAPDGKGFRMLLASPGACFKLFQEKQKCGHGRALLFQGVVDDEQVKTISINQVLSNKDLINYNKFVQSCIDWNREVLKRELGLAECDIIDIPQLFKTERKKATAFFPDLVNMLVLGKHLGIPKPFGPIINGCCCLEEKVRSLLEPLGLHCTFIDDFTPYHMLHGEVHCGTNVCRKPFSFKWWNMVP
Procedure, shortened: (§1)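 material = recombinant PAD2, PAD3 or PAD4 | medium = Tris pH 7.6, CaCl2, DTT | incubation = 15 min pre-incubation (37 °C), 15 min reaction | signal = colorimetric citrulline measurement by absorbance at 540 nm | measure = IC50 from fitted concentration–activity curve | repeats = duplicates per concentration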

[2] = molecular target: Protein-arginine deiminase type-4 (Homo sapiens) (UniProt Q9UM07); conditions: recombinant PAD1-4, BAEE citrullination, colorimetric absorbance; PAD4
Chain of Protein-arginine deiminase type-4 (Homo sapiens) (Q9UM07 whole entry, looked up): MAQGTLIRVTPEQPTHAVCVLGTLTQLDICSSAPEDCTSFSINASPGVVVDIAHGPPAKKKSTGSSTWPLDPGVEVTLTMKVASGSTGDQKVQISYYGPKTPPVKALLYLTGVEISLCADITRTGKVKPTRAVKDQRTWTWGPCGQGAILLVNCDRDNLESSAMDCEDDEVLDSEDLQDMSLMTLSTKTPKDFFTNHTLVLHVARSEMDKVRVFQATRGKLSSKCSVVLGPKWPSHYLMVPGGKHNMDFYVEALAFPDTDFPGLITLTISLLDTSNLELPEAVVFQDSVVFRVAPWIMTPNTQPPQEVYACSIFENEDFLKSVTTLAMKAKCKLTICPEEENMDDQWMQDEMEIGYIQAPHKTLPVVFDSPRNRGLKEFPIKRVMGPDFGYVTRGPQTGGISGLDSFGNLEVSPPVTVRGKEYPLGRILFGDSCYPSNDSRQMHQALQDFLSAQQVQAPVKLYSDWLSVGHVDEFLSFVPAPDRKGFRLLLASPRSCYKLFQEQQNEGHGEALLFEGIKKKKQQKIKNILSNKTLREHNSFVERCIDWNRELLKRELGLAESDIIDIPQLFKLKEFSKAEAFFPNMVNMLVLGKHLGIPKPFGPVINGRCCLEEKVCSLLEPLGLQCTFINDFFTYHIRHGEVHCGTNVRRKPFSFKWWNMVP
Procedure, shortened: as §1

[3] = molecular target: Protein-arginine deiminase type-1 (Homo sapiens) (UniProt Q9ULC6); conditions: recombinant PAD1-4, BAEE citrullination, colorimetric absorbance; PAD1
Chain of Protein-arginine deiminase type-1 (Homo sapiens) (Q9ULC6 whole entry, looked up): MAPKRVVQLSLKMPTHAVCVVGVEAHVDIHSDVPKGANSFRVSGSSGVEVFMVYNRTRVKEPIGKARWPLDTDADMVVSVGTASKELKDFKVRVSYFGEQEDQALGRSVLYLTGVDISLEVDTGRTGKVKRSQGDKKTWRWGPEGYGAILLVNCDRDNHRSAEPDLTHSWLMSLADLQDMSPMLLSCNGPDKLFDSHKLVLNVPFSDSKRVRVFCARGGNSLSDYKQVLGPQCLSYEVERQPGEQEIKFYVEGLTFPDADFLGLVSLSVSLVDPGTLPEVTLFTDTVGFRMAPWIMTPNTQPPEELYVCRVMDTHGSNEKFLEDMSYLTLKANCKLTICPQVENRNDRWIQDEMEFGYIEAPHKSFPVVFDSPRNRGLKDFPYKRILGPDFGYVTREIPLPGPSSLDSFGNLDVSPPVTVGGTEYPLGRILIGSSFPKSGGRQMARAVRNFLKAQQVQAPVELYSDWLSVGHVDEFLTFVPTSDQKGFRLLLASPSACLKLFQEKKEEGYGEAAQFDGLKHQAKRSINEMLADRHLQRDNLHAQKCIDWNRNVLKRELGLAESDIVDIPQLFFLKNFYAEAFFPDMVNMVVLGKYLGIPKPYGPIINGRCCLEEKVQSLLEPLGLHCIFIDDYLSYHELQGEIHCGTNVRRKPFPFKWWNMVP
Procedure, shortened: as §1

[4] = molecular target: Protein-arginine deiminase type-2 (Homo sapiens) (UniProt Q9Y2J8); conditions: recombinant PAD1-4, BAEE citrullination, colorimetric absorbance; PAD2
Chain of Protein-arginine deiminase type-2 (Homo sapiens) (Q9Y2J8 whole entry, looked up): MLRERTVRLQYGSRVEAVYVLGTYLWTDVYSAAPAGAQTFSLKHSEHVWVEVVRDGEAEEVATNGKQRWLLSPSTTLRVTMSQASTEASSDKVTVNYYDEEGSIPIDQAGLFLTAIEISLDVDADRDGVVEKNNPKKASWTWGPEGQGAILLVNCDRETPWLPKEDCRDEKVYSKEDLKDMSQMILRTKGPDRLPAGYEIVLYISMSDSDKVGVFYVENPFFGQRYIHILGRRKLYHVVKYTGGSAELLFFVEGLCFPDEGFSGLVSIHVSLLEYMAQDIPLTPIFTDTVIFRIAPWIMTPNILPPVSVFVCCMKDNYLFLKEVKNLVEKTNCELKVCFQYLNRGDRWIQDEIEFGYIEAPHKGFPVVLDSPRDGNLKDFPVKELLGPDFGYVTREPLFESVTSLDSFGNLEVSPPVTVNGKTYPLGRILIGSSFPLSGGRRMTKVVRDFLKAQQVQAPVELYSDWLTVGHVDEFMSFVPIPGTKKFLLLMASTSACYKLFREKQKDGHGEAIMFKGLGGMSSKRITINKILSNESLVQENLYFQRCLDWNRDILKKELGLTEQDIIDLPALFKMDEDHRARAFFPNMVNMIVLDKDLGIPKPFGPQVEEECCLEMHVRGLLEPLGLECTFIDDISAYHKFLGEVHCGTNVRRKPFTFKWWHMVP
Procedure, shortened: as §1

IC50 [1]: inactive | IC50 [2]: inactive | IC50 [3]: inactive | IC50 [4]: inactive
Structure (SMILES): COC1=C(Br)C(=O)c2ncccc2C1=O
